OX1R antag-1 = OX1R (human) antagonism | OX1R-expressing cells, FRET antagonist read-out | inhibition, % at 6.6 µM | 330,000 tested, 1.8% active; in the data active means inhibition mostly above about 38%, no sharp cut-off; inactive means mostly below about 40%;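 further: 0% = agonist challenge alone and 100% = reference antagonist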
Target sequence (O43613 whole entry, looked up): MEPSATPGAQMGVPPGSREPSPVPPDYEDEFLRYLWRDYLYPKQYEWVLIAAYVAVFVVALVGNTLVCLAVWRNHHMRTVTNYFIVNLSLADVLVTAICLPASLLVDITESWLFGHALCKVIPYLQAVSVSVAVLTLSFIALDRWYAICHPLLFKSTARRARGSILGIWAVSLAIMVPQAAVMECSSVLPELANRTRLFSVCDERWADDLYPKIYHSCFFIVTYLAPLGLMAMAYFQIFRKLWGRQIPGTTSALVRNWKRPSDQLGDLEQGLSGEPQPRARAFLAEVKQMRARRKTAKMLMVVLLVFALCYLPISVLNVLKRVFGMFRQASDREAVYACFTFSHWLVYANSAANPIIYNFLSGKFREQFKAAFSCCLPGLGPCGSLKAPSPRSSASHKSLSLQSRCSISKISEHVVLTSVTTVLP
V1R ag counter = counter-screen for oxytocin receptor agonists: human V1a receptor agonists; P37288; CHO-V1R cells, Fluo-8 calcium fluorescence, agonist mode; 0% DMSO, 100% 3 nM vasopressin; activation, % at 3 µM; 320,000 tested, 0.25% active; AID 2797;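 active means activation above the mean activation of all tested compounds plus 3 SD, per screening run, cut at about 20% in these data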;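 further: signal is peak over basal fluorescence ratio across a 100 second FLIPR read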
OXTR potentiate = human OXTR potentiation; P30559; 320,000 tested, 0.061% active; AID 2445; CHO-OTR cells, Fluo-8 calcium fluorescence, potentiator mode; 0% = oxytocin EC15, 100% = EC100; activation, % at 3 µM;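 active means activation above that plate's cutoff, the mean activation of tested compounds plus 3 SD, cut at about 6.6% in these data, passing the limit was not always enough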;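 further: 100% uses oxytocin at 75 nM as the full agonist control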
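Assay system: CHO cell line stably expressing human OTR. Reagent: EC15 oxytocin agonist. Dosing: single dose, 3.0 µM nominal final compound concentration. Timing: compound 6 min at room temperature before oxytocin, 100 s read. Signal: kinetic Fluo-8 calcium fluorescence. Controls: oxytocin EC15 low and EC100 high.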
CHO parental Ca = counter-screen: ATP calcium response change in parental CHO cells; inhibition, % at 5.6 µM; parental CHO-K1, ATP-induced calcium, Fluo-8 fluorescence; 330,000 tested, 0.63% active;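 active means inhibition above that plate's mean sample inhibition plus 3 SD, cut at about 26% in these data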;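 further: 0% = ATP-challenged DMSO wells and 100% = DMSO wells without ATP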
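Assay system – parental CHO cells · Reagent – ATP stimulus · Detection – intracellular calcium via Fluo-8 no-wash fluorescent dye · Evaluation – percent inhibition of ATP-evoked calcium rise, normalized to controls · Controls – ATP wells versus no-ATP DMSO wells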
OX1R antag-2 = antagonists of human orexin 1 receptor | CHO/OX1R cells, Fluo-8 calcium fluorescence, orexin A | inhibition, % at 5 µM | 330,000 tested, 0.43% active;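 active means inhibition above its plate's threshold, mean inhibition of all tested compounds on the plate plus 3 SD, cut at about 37% in these data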;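 further: 0% = orexin A challenge wells and 100% = SB-334867-A antagonist wells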
OXTR agonist = activates the human oxytocin receptor; activation, % at 3 µM; 320,000 tested, 0.32% active; CHO-OTR cells, Fluo-8 calcium fluorescence; normalized: DMSO 0%, oxytocin 100%;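 active means activation above the mean of all tested compounds plus 3 SD, cutoff set per screening run, cut at about 20% in these data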;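 further: peak over basal fluorescence ratio from a 100 s FLIPR kinetic read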
* marks the source's active call; other numbers are inactive results; · = no result given. Sampled rows, rich in hits. Any-hit rate of the full collection: about 2.7%.

SMILES | OX1R antag-1 | V1R ag counter | OXTR potentiate | CHO parental Ca | OX1R antag-2 | OXTR agonist
COc1ccc(-c2cc3nc(C)cc(N)n3n2)cc1 | 4 | -1 | -1 | -8 | -18 | -1
CCc1ccccc1C1=CC(=O)C[C@H](c2ccc(OC)cc2)C1 | 4 | -1 | -3 | -18 | -17 | 0
COc1ccc(CNC(=O)CN2C(=O)NC(c3ccccc3)(c3ccccc3)C2=O)cc1 | 15 | 2 | -3 | -21 | -1 | 0
CSc1cccc(NC(=O)C(=O)NCc2ccccc2)c1 | 11 | 0 | -4 | 28* | -9 | -3
O=C(COC(=O)c1ccc([N+](=O)[O-])o1)NCc1ccc2c(c1)OCO2 | 22 | 0 | -4 | -2 | -3 | 2
O=C(NCCCO)/C(=C/c1ccc(-c2cccc([N+](=O)[O-])c2)o1)NC(=O)c1ccccc1 | 51* | -1 | -4 | -7 | -14 | 1
O=C(OCCOCCN=C1NS(=O)(=O)c2ccccc21)c1ccccc1 | 17 | 1 | -9 | -4 | 3 | 3
COCCN(C(=O)COC(=O)CCS(=O)(=O)c1ccccc1)c1c(N)n(Cc2ccccc2)c(=O)[nH]c1=O | 18 | 0 | 4 | -3 | -7 | 0
CN(C)S(=O)(=O)Nc1cc(F)cc(F)c1 | 3 | 1 | -3 | -11 | 4 | 1
N#CC(C#N)=NNc1ccc([N+](=O)[O-])cc1 | 72* | 7 | -5 | -1 | 2 | 5
COc1ccc(Cl)cc1N(CC(=O)NC1CC1)S(=O)(=O)c1ccc(C)c([N+](=O)[O-])c1 | 17 | 0 | -10 | 8 | -25 | 0
Cc1cccc(N(CC(O)CON=C2c3ccccc3-c3ccccc32)S(C)(=O)=O)c1 (centres undefined) | 63* | 2 | -12 | -9 | 12 | 6
CN(C(=S)NC(=O)c1ccc(Cl)cc1)C1CCCCC1 | 17 | -1 | -3 | -16 | -32 | -1
Cc1ccc(C(=O)NC2CCCc3c2cnn3-c2ccc(F)cc2F)cn1 (centres undefined) | 6 | 7 | -8 | 38* | 12 | 10
CCC(=O)N1c2ccccc2-c2nnc(SC)nc2OC1c1ccc(OC)c(OC)c1 (centres undefined) | 28 | 0 | -4 | -11 | -17 | 0
O=C1C(Cl)=C(Nc2cccc(O)c2)C(=O)N1Cc1ccccc1 | 47 | 1 | -14 | -14 | -2 | 0
CN1CCC(N(C)S(=O)(=O)c2ccc(NC(=O)COc3ccc(Cl)cc3)cc2)CC1 | 5 | 24* | -10 | -2 | 15 | 25*
Cc1nc2ccccc2cc1OCc1ccccc1 | 27 | 3 | -6 | 37* | 7 | 5
CSc1nncn1/N=C/c1ccc2c(c1)OCO2 | 8 | 0 | -2 | -4 | 7 | -1
COC(=O)c1c(-c2ccc(OC)cc2)sc2cc3c(cc12)OCO3 | -4 | 1 | -4 | -20 | -27 | 1
Clc1cccc(-c2nc(NCc3cccnc3)c3ccccc3n2)c1 | 64* | 1 | 1 | -12 | 10 | 2
CS(=O)(=O)N1CCc2cc(C(=O)N3CCN(c4cccc(Cl)c4)CC3)ccc21 | -1 | 11 | -12 | -16 | 2 | 8
O=C(C1CCN(C2CCN(Cc3ccsc3)CC2)CC1)N1CCOCC1 | 0 | 0 | 1 | 10 | -7 | 1
COc1ccc(COc2ccccc2C(=O)NCc2ccccc2)cc1F | 31 | 7 | -13 | 34* | 6 | 3
COCCNC(=O)c1cccc(NC(=O)C2=C(C)OCCS2)c1 | 8 | 2 | -8 | -4 | -13 | 0
SMILES | OX1R antag-1 | V1R ag counter | OXTR potentiate | CHO parental Ca | OX1R antag-2 | OXTR agonist
N#Cc1cnn2c(C(F)(F)F)cc(-c3ccccc3)nc12 | 16 | -2 | 5 | 54* | -15 | -3
CCN(CC)Cc1c(O)ccc2c(-c3ccccc3)cc(=O)oc12 | 61* | 1 | -8 | -16 | -29 | 0
O=C(N/N=C\c1c(O)ccc2ccccc12)c1ccc(O)cc1 | 9 | 0 | -10 | -17 | -22 | 9
COc1ccc(OC)c(CCNC(=O)Cn2sc3nc(C)cc(C)c3c2=O)c1 | 20 | 6 | -4 | 49* | 55* | 17
Cc1c(NC(=O)/C(C#N)=C/c2ccc(-c3cccc(Cl)c3)o2)c(=O)n(-c2ccccc2)n1C | 75* | 1 | 0 | -30 | 6 | 0
C[C@@H]1C(=O)O[C@H]2[C@H](O)[C@@]34[C@H]5C[C@@H](C(C)(C)C)[C@]36[C@@H](OC(=O)[C@@H]6O)O[C@@]4(C(=O)O5)[C@@]12O | 10 | 0 | -6 | -6 | 19 | 0
N#CC1=C(N)NC(SCC(=O)c2ccc(Cl)cc2)=C(C#N)C12CCCC2 | 21 | 12 | -10 | 26 | 53* | 15
NC(=O)COC(=O)CNC(=O)c1cc(Cl)cc([N+](=O)[O-])c1 | 53* | 0 | 6 | 1 | -15 | 1
C=CCC1(CC=C)CCCN1C(=O)c1cc(COc2cccc(OC)c2)on1 | 11 | 3 | -4 | 11 | -4 | 1
O=C(CCCn1c(=O)c2sccc2n(CC(=O)OCc2ccccc2)c1=O)NCc1ccco1 | 3 | 3 | -6 | 0 | -11 | 0
CC[C@]12c3[nH]c4cc(-c5ccco5)ccc4c3CCN1C(=O)[C@@H](CC(=O)NCCN1CCOCC1)C[C@@H]2C(=O)N1CCN(C(=O)C2CC2)CC1 | -1 | · | · | -12 | -19 | ·
CNS(=O)(=O)c1cccc(C(=O)OCC(=O)/C=C2/N(C)c3ccccc3C2(C)C)c1 | 10 | 6 | -11 | 30 | 12 | 8
O=C1c2ccccc2-n2c1nc1ccccc1c2=O | 54* | 1 | -6 | 0 | 13 | 0
CC(=O)Nc1ccc(S(=O)(=O)NCc2nc(-c3ccccc3C)no2)cc1 | 18 | 0 | -14 | -6 | -6 | 0
Cc1ccc(S(=O)(=O)N(C(=O)c2ccco2)c2cc3sc(=O)oc3c3ccccc23)cc1 | 10 | 1 | -1 | 76* | 62* | 0
CCOc1ccccc1N(CC(=O)Nc1ccc(OC)cc1OC)S(=O)(=O)c1ccccc1 | 50* | -1 | -16 | 0 | -8 | -2
CCNC(=O)NC(=O)c1csc([N+](=O)[O-])c1 | 40* | 2 | -3 | -14 | -11 | 2
O=C(N/N=C/c1ccco1)C1CCCC1 | 24 | 0 | -1 | -6 | -9 | 3
COc1ccc(OC)c(NC(=O)COC(=O)CCNc2ccccc2OC)c1 | 55* | 0 | -8 | -14 | -4 | -1
CSC1=NSC2=NC(=O)/C(=C\c3ccc(OC(=O)c4ccco4)cc3)C(=N)N12 | 21 | 3 | -9 | -12 | -4 | 1
